Activity calls are given as the source filed them. No cut-off for these calls is given here. Residues, ends and D or L forms follow the SMILES beside them. *: point of attachment. Cbz = O=C(OCc1ccccc1)*
Key:
[1] = test system: MCF7; experiment: Antiproliferative activity against human MCF7 cells assessed as cell viability after 48 hrs MTT assay; format: functional, cell-based; conditions: MCF7, 48 h
How it was run: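 MTT:medium (1:9) added 4 h at 37°C, formazan dissolved in DMSO, absorbance 570 nm. DMSO solvent control; triplicate; IC50 = concentration inhibiting 50% of viability.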

[2] = molecular target: Proteasome Macropain subunit (Homo sapiens) (UniProt P49721); experiment: Inhibition of trypsin-like activity 20S proteasome beta subunit 2 of human MCF7 cells using fluorogenic substrate Boc-LRR-AMC at 10 uM after 1 hr by fluorescence analysis relative to control; format: cell-based
How it was run: (§1)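 Screen at 10 µM: MCF-7 lysates (sucrose/HEPES/MgCl2/EDTA buffer, 1 mM DTT) preincubated 10 min in 225 mM Tris pH 7.8, 7.5 mM MgOAc, 7.5 mM MgCl2, 45 mM KCl, 1 mM DTT; compound 1 h at 37 °C, then substrate 1 h at 37 °C; AMC release ex 360/em 460 nm versus DMSO; MG-132 positive control.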

[3] = molecular target: T1, Proteasome Macropain subunit MB1 (Homo sapiens) (UniProt P28074); experiment: Inhibition of chymotrypsin-like activity 20S proteasome beta subunit 5 of human MCF7 cells using fluorogenic substrate Suc-LLVY-AMC at 10 uM after 1 hr by fluorescence analysis relative to control; format: cell-based; how it was run: as §1
T1 sequence (whole entry): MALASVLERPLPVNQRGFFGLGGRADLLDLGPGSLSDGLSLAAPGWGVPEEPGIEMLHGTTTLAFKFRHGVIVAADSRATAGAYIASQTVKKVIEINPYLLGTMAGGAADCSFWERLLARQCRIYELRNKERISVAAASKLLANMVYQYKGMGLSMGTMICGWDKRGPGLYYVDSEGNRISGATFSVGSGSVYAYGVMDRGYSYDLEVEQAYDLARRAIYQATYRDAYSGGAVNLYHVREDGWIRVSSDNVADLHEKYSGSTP

[4] = molecular target: T2, Proteasome component C5 (Homo sapiens) (UniProt P20618); experiment: Inhibition of caspase-like activity 20S proteasome beta subunit 1 of human MCF7 cells using fluorogenic substrate Z-LLE-AMC at 10 uM after 1 hr by fluorescence analysis relative to control; format: cell-based; how it was run: as §1
T2 sequence (whole entry): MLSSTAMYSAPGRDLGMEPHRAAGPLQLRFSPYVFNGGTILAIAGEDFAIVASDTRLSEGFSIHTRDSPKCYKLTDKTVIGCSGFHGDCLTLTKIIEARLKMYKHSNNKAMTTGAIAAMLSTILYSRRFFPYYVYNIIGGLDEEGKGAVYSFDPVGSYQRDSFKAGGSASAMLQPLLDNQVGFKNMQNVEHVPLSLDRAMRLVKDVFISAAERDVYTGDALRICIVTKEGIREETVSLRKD

[5] = molecular target: T3, Proteasome Macropain subunit MB1 (Homo sapiens, UniProt P28074); experiment: Inhibition of chymotrypsin-like activity 20S proteasome beta subunit 5 of human MCF7 cells using fluorogenic substrate Suc-LLVY-AMC after 1 hr by fluorescence analysis; format: cell-based
T3 sequence (P28074 whole entry): T1 sequence (whole entry)
How it was run: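 For IC50, intact MCF-7 cells treated 12 h with compounds, then lysed (sucrose/HEPES/MgCl2/EDTA, 1 mM DTT); extracts in Tris pH 7.8/MgOAc/MgCl2/KCl/DTT mix with substrate 1 h at 37 °C; AMC fluorescence ex 360/em 460 nm, normalized to BCA total protein; DMSO solvent and MG-132 positive controls.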

[6] = test system: MCF7; experiment: Increase in K48-linked polyubiquitinated protein expression in human MCF7 cells at IC50 after 12 hrs by Western blot analysis; format: functional, cell-based
[7] = test system: MCF7; experiment: Effect on 20S proteasome beta subunit 5 expression in human MCF7 cells at IC50 after 12 hrs by Western blot analysis; format: functional, cell-based

Proteasome Macropain subunit (Homo sapiens), sequence (P49721 whole entry): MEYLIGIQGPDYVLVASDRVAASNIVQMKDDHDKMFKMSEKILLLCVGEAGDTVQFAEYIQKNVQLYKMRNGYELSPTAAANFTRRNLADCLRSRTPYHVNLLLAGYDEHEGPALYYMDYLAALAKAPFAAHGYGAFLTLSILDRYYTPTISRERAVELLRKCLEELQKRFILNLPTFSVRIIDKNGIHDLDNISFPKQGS

## Cc1cc(NC(=O)c2ccc(NC3=C(Cl)C(=O)c4ccccc4C3=O)cc2)no1
[1]
  IC50: 10.2 µM
[2]
  inhibition: 6.55%
[3]
  inhibition: 18.9%
[4]
  inhibition: 8.36%

## Cc1csc(NS(=O)(=O)c2ccc(NC3=C(Cl)C(=O)c4ccccc4C3=O)cc2)n1
[1]
  IC50: 4.23 µM
[2]
  inhibition: 21%
[3]
  inhibition: 24.8%
[4]
  inhibition: 15.4%

## O=C1C(Cl)=C(Nc2ccc(S(=O)(=O)Nc3cccc(Cl)c3)cc2)C(=O)c2ccccc21
[1]
  IC50: 2.1 µM
[2]
  inhibition: 24.5%
[3]
  inhibition: 28.8%
[4]
  inhibition: 14.2%

## Cc1ccnc(NS(=O)(=O)c2ccc(NC3=C(Cl)C(=O)c4ccccc4C3=O)cc2)c1
[1]
  IC50: 2.11 µM
[2]
  inhibition: 7.26%
[3]
  inhibition: 11.7%
[4]
  inhibition: 3.35%

## Cc1cccnc1NC(=O)c1ccc(NC2=C(Cl)C(=O)c3ccccc3C2=O)cc1
[1]
  IC50: 4.32 µM
[2]
  inhibition: inactive
[3]
  inhibition: 11.4%
[4]
  inhibition: 9.52%

## CC(C)C[C@@H](C=O)NC(=O)[C@H](CC(C)C)NC(=O)[C@H](CC(C)C)NC(=O)OCc1ccccc1 (Cbz-Leu-Leu-Leu-aldehyde)
[2]
  inhibition: 51.4%
[3]
  inhibition: 38.2%
[4]
  inhibition: 18.4%

## CCc1ccccc1NS(=O)(=O)c1ccc(NC2=C(Cl)C(=O)c3ccccc3C2=O)cc1
[1]
  IC50: 2.43 µM
[2]
  inhibition: 21.1%
[3]
  inhibition: 17.4%
[4]
  inhibition: 13.9%

## Cc1ccnc(NC(=O)c2ccc(NC3=C(Cl)C(=O)c4ccccc4C3=O)cc2)c1
[1]
  IC50: 1.72 µM
[2]
  inhibition: inactive
[3]
  inhibition: 16.6%
[4]
  inhibition: 8.37%

## O=C1C(Cl)=C(Nc2ccc(S(=O)(=O)Nc3cccc([N+](=O)[O-])c3)cc2)C(=O)c2ccccc21
[1]
  IC50: 2.17 µM
[2]
  inhibition: 19.4%
[3]
  inhibition: 23.5%
[4]
  inhibition: 7.44%

## O=C(Nc1nccs1)c1ccc(NC2=C(Cl)C(=O)c3ccccc3C2=O)cc1
[1]
  IC50: 3.84 µM
[2]
  inhibition: inactive
[3]
  inhibition: 19.6%
[4]
  inhibition: 3.59%

## Cc1ccc(NS(=O)(=O)c2ccc(NC3=C(Cl)C(=O)c4ccccc4C3=O)cc2)nc1
[1]
  IC50: 1.79 µM
[2]
  inhibition: 11.6%
[3]
  inhibition: 10.1%
[4]
  inhibition: inactive

## CC(C)c1ccccc1NC(=O)c1ccc(NC2=C(Cl)C(=O)c3ccccc3C2=O)cc1
[1]
  IC50: 2.61 µM
[2]
  inhibition: inactive
[3]
  inhibition: 17.2%
[4]
  inhibition: 9.94%

## O=C(Nc1ccc([N+](=O)[O-])cc1)c1ccc(NC2=C(Cl)C(=O)c3ccccc3C2=O)cc1
[1]
  IC50: 16.1 µM
[2]
  inhibition: 30.5%
[3]
  inhibition: 35.3%
[4]
  inhibition: 22.8%
[5]
  IC50: 33.1 µM

## Cc1cccc(NC(=O)c2ccc(NC3=C(Cl)C(=O)c4ccccc4C3=O)cc2)c1
[1]
  IC50: 14.4 µM
[2]
  inhibition: 3.39%
[3]
  inhibition: 14.6%
[4]
  inhibition: 15.1%

## O=C1C(Cl)=C(Nc2ccc(S(=O)(=O)N3CCOCC3)cc2)C(=O)c2ccccc21
[1]
  IC50: 1.84 µM
[2]
  inhibition: 2.76%
[3]
  inhibition: 10.8%
[4]
  inhibition: 16.2%

## O=C1C(Cl)=C(Nc2ccc(S(=O)(=O)Nc3ccccn3)cc2)C(=O)c2ccccc21
[1]
  IC50: 1.96 µM
[6]
  Activity: Active
[2]
  inhibition: 29.6%
[7]
  Activity: inactive
[3]
  inhibition: 36.8%
[4]
  inhibition: 18.8%
[5]
  IC50: 12.5 µM

## COc1cccc2c1C(=O)c1c(O)c3c(c(O)c1C2=O)C[C@@](O)(C(=O)CO)C[C@@H]3O[C@H]1C[C@H](N)[C@H](O)[C@H](C)O1 [DOXORUBICIN]
[1]
  IC50: 0.93 µM

## O=C1C(Cl)=C(Nc2ccc(S(=O)(=O)Nc3ccccc3[N+](=O)[O-])cc2)C(=O)c2ccccc21
[1]
  IC50: 3.99 µM
[2]
  inhibition: 21.3%
[3]
  inhibition: 17.3%
[4]
  inhibition: 14.2%
